According to ChEMBL document CHEMBL1157747, “Discovery, structure-activity relationships, pharmacokinetics, and efficacy of glucokinase activator (2R)-3-cyclopentyl-2-(4-methanesulfonylphenyl)-N-thiazol-2-yl-propionamide (RO0281675)” (J Med Chem, 2010):
In brackets after ≈: the same amount, converted by molar mass. Activity calls are given as the source filed them. No cut-off for these calls is given here.

Assays:
[1] = test system: Glucokinase (Homo sapiens); test: Activity of glucokinase at 30 uM
[2] = test system: Glucokinase (Homo sapiens); test: Activity of glucokinase assessed as stimulatory concentration required to increase 1.5 fold enzymatic activity
[3] = Aqueous solubility of the compound; assay type: physicochemical
Mus musculus = test: Reduction in glucose AUC in C57BL/6J mouse at 50 mg/kg, po pretreated 30 mins by oral glucose tolerance test relative to control; assay type: functional, organism-based; parameters: dose 50 mg/kg
Summary of the method: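 Male C57BL/6J mice got a single oral 50 mg/kg dose and underwent an oral glucose tolerance test. Fasting glucose and glucose tolerance were compared with vehicle-treated animals. Values are mean ± STD, n = 6 per time point; Student's t test, P < 0.05.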

[4] = Clearance in CD rat at 5 mg/kg, iv; assay type: ADME, organism-based; parameters: dose 5 mg/kg, route intravenous; settings: in vivo
[5] = Volume of distribution at steady state in CD rat at 5 mg/kg, iv; assay type: ADME, organism-based; parameters: dose 5 mg/kg, route intravenous; settings: in vivo, read-out: Vdss
[6] = AUC (0 to infinity) in CD rat at 5 mg/kg, iv; assay type: ADME, organism-based; parameters: time infinity, dose 5 mg/kg, route intravenous; settings: plasma
[7] = AUC (0 to infinity) in CD rat at 10 mg/kg, po; assay type: ADME, organism-based; parameters: time infinity, dose 10 mg/kg, route oral; settings: plasma
[8] = AUC (0 to infinity) in CD rat at 30 mg/kg, po; assay type: ADME, organism-based; parameters: time infinity, dose 30 mg/kg, route oral; settings: plasma
[9] = Cmax in CD rat at 10 mg/kg, po; assay type: ADME, organism-based; parameters: dose 10 mg/kg, route oral; settings: in vivo
[10] = Cmax in CD rat at 30 mg/kg, po; assay type: ADME, organism-based; parameters: dose 30 mg/kg, route oral; settings: in vivo
[11] = Tmax in CD rat at 10 mg/kg, po; assay type: ADME, organism-based; parameters: dose 10 mg/kg, route oral; settings: in vivo
[12] = Tmax in CD rat at 30 mg/kg, po; assay type: ADME, organism-based; parameters: dose 30 mg/kg, route oral; settings: in vivo
[13] = Oral bioavailability in CD rat at 10 mg/kg; assay type: ADME, organism-based; settings: in vivo
[14] = Oral bioavailability in CD rat at 30 mg/kg; assay type: ADME, organism-based; settings: in vivo
[15] = test system: Glucokinase (Homo sapiens); test: Activation of glucokinase at 20 uM relative to control
[16] = test system: Glucokinase (Homo sapiens); test: Activation of glucokinase assessed as […] in Km at 1 uM relative to control
[17] = test system: Glucokinase (Homo sapiens); test: Activation of glucokinase assessed as […] in Km at 20 uM relative to control
[18] = test system: Glucokinase (Homo sapiens); test: Activation of glucokinase assessed as increase in Vmax at 1 uM relative to control
Pancreatic islet = test: […] of glucose-stimulated insulin secretion in C57BL/6J mouse isolated pancreatic islets cells after 4 to 5 days
[19] = test system: Glucokinase (Homo sapiens); test: Activity of glucokinase up to 10 uM

Row | SMILES | Activity [2] | also measured
1 | CNC(=O)N(C)C(=O)C(CC1CCCC1)c1ccc(Cl)c(Cl)c1 (configuration not stated) | – | Activity [1]: inactive
2 | CC(C)CNC(=O)NC(=O)C(CC1CCCC1)c1ccc(Cl)c(Cl)c1 (configuration not stated) | 6.3 µM | –
3 | CC(C)CC(C(=O)NC(=O)N(C)C)c1ccc(Cl)c(Cl)c1 (configuration not stated) | – | Activity [1]: inactive
4 | O=C(Nc1nccs1)C(CC1CCCC1)c1ccc(Cl)c(Cl)c1 (configuration not stated) | 0.94 µM | solubility [3]: 5 µg/mL (≈ 13.5 µM)
5 | COC(=O)c1cnc(NC(=O)C(CC2CCCC2)c2ccc(Cl)c(Cl)c2)s1 (configuration not stated) | 0.92 µM | –
6 | CSc1ccc(C(CC2CCCC2)C(=O)Nc2nccs2)cc1 (configuration not stated) | 2.2 µM | –
7 | CCOC(=O)c1csc(NC(=O)C(CC2CCCC2)c2ccc(Cl)c(Cl)c2)n1 (configuration not stated) | 2.7 µM | –
8 | O=C(Nc1nccs1)C(CC1CCCC1)c1cccc(S(=O)(=O)C(F)(F)F)c1 (configuration not stated) | 1.4 µM | –
9 | CNC(=S)NC(=O)C(CC1CCCC1)c1ccc(Cl)c(Cl)c1 (configuration not stated) | 3.8 µM | –
10 | O=C(Nc1nccs1)C(CC1CCCC1)c1ccc(Cl)cc1 (configuration not stated) | 3.1 µM | –
11 | CNC(=O)NC(=O)C(CC1CCCC1)c1ccc(SC(F)(F)F)cc1 (configuration not stated) | 1.4 µM | –
12 | CCCNC(=O)NC(=O)C(CC1CCCC1)c1ccc(Cl)c(Cl)c1 (configuration not stated) | 1.3 µM | –
13 | CCOC(=O)c1cnc(NC(=O)C(CC2CCCC2)c2ccc(Cl)c(Cl)c2)s1 (configuration not stated) | 8 µM | –
14 | NC(=O)NC(=O)C(CC1CCCCCC1)c1ccc(Cl)c(Cl)c1 (configuration not stated) | 12 µM | –
15 | Cc1csc(NC(=O)C(CC2CCCC2)c2ccc(Cl)c(Cl)c2)n1 (configuration not stated) | 1.2 µM | –
16 | CNC(=O)NC(=O)C(CC1CCCC1)c1ccc(F)c(F)c1 (configuration not stated) | 8.5 µM | –
17 | O=C(Nc1nccs1)C(Cc1ccccc1)c1ccc(Cl)c(Cl)c1 (configuration not stated) | – | Activity [1]: inactive
18 | O=C(Nc1nccs1)C(CC1CCCC1)c1ccc(SC(F)(F)F)cc1 (configuration not stated) | 1.8 µM | –
19 | O=C(O)CNC(=O)NC(=O)C(CC1CCCC1)c1ccc(Cl)c(Cl)c1 (configuration not stated) | inactive | –
20 | CNC(=O)NC(=O)[C@H](CC1CCCC1)c1ccc(Cl)c(Cl)c1 | 0.41 µM | Activity (Mus musculus): Active; clearance [4]: 43.5 mL/min/kg; Vd [5]: 4.21 L/kg; AUC(0-inf) [6]: 1880 ng·h/mL; AUC(0-inf) [7]: 455 ng·h/mL; AUC(0-inf) [8]: 1460 ng·h/mL; Cmax [9]: 133 µg/mL; Cmax [10]: 0.471 µg/mL; Tmax [11]: 1.4 h; Tmax [12]: 3.3 h; bioavailability [13]: 12%; bioavailability [14]: 13%; fold change (FC) [15]: 1.7; fold change (FC) [16]: 0.66; fold change (FC) [17]: 0.22; fold change (FC) [18]: 1.4; Activity (Pancreatic islet): Dose-dependent effect
21 | CNC(=O)NC(=O)C(CC1CCCC1)c1cccc(Cl)c1 (configuration not stated) | 3.7 µM | –
22 | Cc1cnc(NC(=O)C(CC2CCCC2)c2ccc(Cl)c(Cl)c2)s1 (configuration not stated) | 0.64 µM | –

Row | SMILES | Activity [2] | also measured
23 | O=C(O)c1cnc(NC(=O)C(CC2CCCC2)c2ccc(Cl)c(Cl)c2)s1 (configuration not stated) | 26 µM | –
24 | CNC(=O)NC(=O)C(CC1CCCC1)c1ccc(S(=O)(=O)C(F)(F)F)cc1 (configuration not stated) | 0.3 µM | –
25 | O=C(Nc1ncc(CO)s1)C(CC1CCCC1)c1ccc(Cl)c(Cl)c1 (configuration not stated) | 0.75 µM | –
26 | O=C(Nc1nc(CO)cs1)C(CC1CCCC1)c1ccc(Cl)c(Cl)c1 (configuration not stated) | 0.99 µM | –
27 | CNC(=O)NC(=O)C(CC1CCCCC1)c1ccc(Cl)c(Cl)c1 (configuration not stated) | 1.4 µM | –
28 | Cc1nc(NC(=O)C(CC2CCCC2)c2ccc(Cl)c(Cl)c2)sc1C (configuration not stated) | 1.6 µM | –
29 | CNC(=O)NC(=O)C(CC1CCCC1)c1ccccc1 (configuration not stated) | 28.2 µM | –
30 | COC(=O)CNC(=O)NC(=O)C(CC1CCCC1)c1ccc(Cl)c(Cl)c1 (configuration not stated) | 0.55 µM | –
31 | CC(C)CC(C(=O)NC(N)=O)c1ccc(Cl)c(Cl)c1 (configuration not stated) | 29 µM | –
32 | O=C(O)c1csc(NC(=O)C(CC2CCCC2)c2ccc(Cl)c(Cl)c2)n1 (configuration not stated) | 29 µM | –
33 | N=C(N)NC(=O)C(CC1CCCC1)c1ccc(Cl)c(Cl)c1 (configuration not stated) | – | Activity [1]: inactive
34 | CNC(=O)NC(=O)C(CC1CCCC1)c1ccc(Br)cc1 (configuration not stated) | 3.8 µM | –
35 | CCOC(=O)Cc1csc(NC(=O)C(CC2CCCC2)c2ccc(Cl)c(Cl)c2)n1 (configuration not stated) | 0.61 µM | –
36 | CNC(=O)NC(=O)C(CC1CCCC1)c1ccc(S(C)(=O)=O)cc1 (configuration not stated) | 1.5 µM | –
37 | O=C(O)Cc1csc(NC(=O)C(CC2CCCC2)c2ccc(Cl)c(Cl)c2)n1 (configuration not stated) | 8 µM | –
38 | COC(=O)CCNC(=O)NC(=O)C(CC1CCCC1)c1ccc(Cl)c(Cl)c1 (configuration not stated) | 3.2 µM | –
39 | CNC(=O)NC(=O)C(CC1CCCC1)c1ccc([N+](=O)[O-])cc1 (configuration not stated) | 5.4 µM | –
40 | O=C1NCCN1C(=O)C(CC1CCCC1)c1ccc(Cl)c(Cl)c1 (configuration not stated) | – | Activity [1]: inactive
41 | O=C(O)CCNC(=O)NC(=O)C(CC1CCCC1)c1ccc(Cl)c(Cl)c1 (configuration not stated) | – | Activity [1]: inactive
42 | CNC(=O)NC(=O)C(CC1CCCC1)c1ccc(Cl)c(Cl)c1 (configuration not stated) | 1 µM | –
43 | CNC(=O)NC(=O)C(CC(C)C)c1ccc(Cl)c(Cl)c1 (configuration not stated) | 6 µM | –
44 | C=CCNC(=O)NC(=O)C(CC1CCCC1)c1ccc(Cl)c(Cl)c1 (configuration not stated) | 1.3 µM | –

Row | SMILES | Activity [2] | also measured
45 | NC(=O)NC(=O)C(CC1CCCCC1)c1ccc(Cl)c(Cl)c1 (configuration not stated) | 8.9 µM | –
46 | NC(=O)NC(=O)C(CC1CCCC1)c1ccc(Cl)c(Cl)c1 (configuration not stated) | 4.4 µM | –
47 | O=C(Nc1nc(CCO)cs1)C(CC1CCCC1)c1ccc(Cl)c(Cl)c1 (configuration not stated) | 0.84 µM | –
48 | CCNC(=O)NC(=O)C(CC1CCCC1)c1ccc(Cl)c(Cl)c1 (configuration not stated) | 0.53 µM | –
49 | O=C(Nc1nccs1)C(CC1CCCC1)c1ccc(S(=O)(=O)C(F)(F)F)cc1 (configuration not stated) | 0.19 µM | –
50 | O=C(Nc1nccs1)C(CC1CCCC1)c1ccc([N+](=O)[O-])cc1 (configuration not stated) | 0.84 µM | –
51 | O=C(Nc1nccs1)C(CC1CCCC1)c1cccc(Cl)c1 (configuration not stated) | 1.7 µM | –
52 | NC(=O)NC(=O)C(CC1CCC1)c1ccc(Cl)c(Cl)c1 (configuration not stated) | 10 µM | –
53 | CNC(=O)NC(=O)C(CCC1CCCC1)c1ccc(Cl)c(Cl)c1 (configuration not stated) | – | Activity [1]: inactive
54 | CCOC(=O)CCNC(=O)NC(=O)C(CC1CCCC1)c1ccc(Cl)c(Cl)c1 (configuration not stated) | 8.4 µM | –
55 | CS(=O)(=O)c1ccc([C@@H](CC2CCCC2)C(=O)Nc2nccs2)cc1 [Ro-281675] | – | Activity (Mus musculus): Active; clearance [4]: 30 mL/min/kg; Vd [5]: 2.16 L/kg; AUC(0-inf) [6]: 2770 ng·h/mL; AUC(0-inf) [7]: 5150 ng·h/mL; AUC(0-inf) [8]: 51700 ng·h/mL; Cmax [9]: 1140 µg/mL; Cmax [10]: 4300 µg/mL; Tmax [11]: 3.3 h; Tmax [12]: 4.7 h; bioavailability [13]: 92.8%; Activity (Pancreatic islet): Dose-dependent effect
56 | O=C(NCCO)NC(=O)C(CC1CCCC1)c1ccc(Cl)c(Cl)c1 (configuration not stated) | 3.4 µM | –
57 | CCOC(=O)CNC(=O)NC(=O)C(CC1CCCC1)c1ccc(Cl)c(Cl)c1 (configuration not stated) | 1.3 µM | –
58 | CCCCNC(=O)NC(=O)C(CC1CCCC1)c1ccc(Cl)c(Cl)c1 (configuration not stated) | – | Activity [1]: inactive
59 | COC(=O)Cc1csc(NC(=O)C(CC2CCCC2)c2ccc(Cl)c(Cl)c2)n1 (configuration not stated) | 0.82 µM | –
60 | NC(=O)NC(=O)C(CC1CC1)c1ccc(Cl)c(Cl)c1 (configuration not stated) | 40 µM | –
61 | COC(=O)c1csc(NC(=O)C(CC2CCCC2)c2ccc(Cl)c(Cl)c2)n1 (configuration not stated) | 0.5 µM | solubility [3]: 24 µg/mL (≈ 56.2 µM)
62 | C[S+]([O-])c1ccc(C(CC2CCCC2)C(=O)Nc2nccs2)cc1 (configuration not stated) | 2.2 µM | –
63 | CNC(=O)NC(=O)C(CC1CCCC1)c1ccc(Cl)cc1 (configuration not stated) | 5.4 µM | –
64 | CNC(=O)NC(=O)C(CC1CCCC1)c1ccc(SC)cc1 (configuration not stated) | 3.2 µM | –
65 | CNC(=O)NC(=O)C(CC1CCCC1)c1cccc(S(=O)(=O)C(F)(F)F)c1 (configuration not stated) | 1 µM | –
66 | CNC(=O)NC(=O)[C@@H](CC1CCCC1)c1ccc(Cl)c(Cl)c1 | – | Activity [1]: inactive; Activity [19]: inactive
